Bioassay records as filed in PubChem BioAssay.
This is a sample that favours compounds with a hit; in the whole collection about 1.5% have one here.
APJ ag – agonists of human APJ apelin receptor | actives 0.11% (n = 330,000) | CHO-K1 APJ PathHunter beta-arrestin, luminescence; 0% DMSO wells, 100% apelin | AID 2520 | P35414 | activation, % at 20 µM;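 active = activation more than six SD over the plate average, tested at 20 µM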;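 also: 0% = DMSO alone and 100% = apelin-13 at 10 nM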
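Incubation: overnight seeding, 90 min compound at 25 °C, 1 h detection; test system: PathHunter CHO-K1 APJ (AGTRL-1) beta-arrestin reporter cells; amount: 1000 cells/well; doses: one dose, 20 µM compound, 1% DMSO; measured by: beta-gal luminescence; measure: agonist-driven arrestin binding to APJ; benchmarks: negative DMSO alone, positive Apelin-13 at 10 nM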
CXCR6 inh – inhibitors of human CXCR6 receptor; O00574; CHO-K1 PathHunter CXCR6 beta-arrestin, luminescence; inhibition, % at 20 µM; actives 0.36% (n = 360,000); AID 602244; in the data active = inhibition above about 34%, passing the limit was not always enough;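 also: antagonist mode with CXCL16 agonist at 10 nM final; 0% = 10 nM CXCL16 with DMSO and 100% = unstimulated wells without agonist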
Target sequence (O00574 whole entry, looked up): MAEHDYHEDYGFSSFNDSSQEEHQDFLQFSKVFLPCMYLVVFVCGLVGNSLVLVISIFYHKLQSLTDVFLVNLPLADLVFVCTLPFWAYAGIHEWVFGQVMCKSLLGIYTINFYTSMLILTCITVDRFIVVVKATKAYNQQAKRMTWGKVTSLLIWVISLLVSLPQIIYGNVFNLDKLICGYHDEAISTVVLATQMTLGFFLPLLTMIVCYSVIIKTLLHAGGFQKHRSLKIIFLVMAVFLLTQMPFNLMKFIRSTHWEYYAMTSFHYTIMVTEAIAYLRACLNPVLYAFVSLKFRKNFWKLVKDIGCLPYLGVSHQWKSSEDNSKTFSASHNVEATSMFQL
EBI2 antag – antagonists of human EBI2 receptor | actives 0.81% (n = 360,000) | AID 651636 | inhibition, % at 5 µM | EBI2 beta-arrestin recruitment, luminescence, 7a,25-OHC stimulated; in the data active = inhibition above about 38%;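 also: enzyme fragment complementation signal reports receptor beta-arrestin coupling in cells; 0% = agonist plus DMSO wells and 100% = wells without agonist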
APJ antag – blocks the human apelin receptor APJ; P35414; CHO-K1 APJ beta-arrestin complementation, luminescence; inhibition, % at 20 µM; actives 0.32% (n = 330,000);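 active = inhibition above about 40% at 20 µM, limit read from the data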;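 also: cells challenged with 10 nM apelin-13 agonist together with compound; plate controls were apelin-13 plus DMSO wells for no effect and DMSO wells lacking apelin-13 for full effect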
CCR6 antagonist – CCR6 (human) receptor antagonism; P51684; CHO-K1 CCR6 PathHunter beta-arrestin, luminescence, CCL20-stimulated; inhibition, % at 20 µM; actives 0.49% (n = 340,000);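 active = compounds whose inhibition of the agonist-driven luminescence signal at 20 µM reaches about 50%, limit read from the data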;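 also: cells stimulated with CCL20 at 14 nM final; plate controls were DMSO with CCL20 for no effect and DMSO without agonist for full effect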
EBI2 conf – EBI2 (human) antagonism, single concentration confirmation; inhibition, % at 5 µM; actives 29% (n = 2,400); shares compounds with EBI2 antag; EBI2 beta-arrestin luminescence, 7a,25-OHC antagonism;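 active = inhibition of at least 50%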
EBI2 agonist – EBI2 agonism counter-screen. 2,400 tested, under 10 active. shares compounds with EBI2 antag. AID 652000. EBI2-expressing cells, agonist mode, luminescence, 60 min; 0% vehicle, 100% 7α,25-dihydroxycholesterol control. activation, % at 5 µM;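 active = activation of at least 50%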
bGal counter – beta-galactosidase inhibition counter-screen; shares compounds with EBI2 antag; purified beta-galactosidase, luminescent Galacton Star, 15 min; inhibition, % at 5 µM; actives 1% (n = 2,400);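 active = replicate-average signal at least 3 plate SD below neutral wells, shown as high inhibition, flagging enzyme-inhibiting false positives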;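 also: 0% = DMSO wells with enzyme and 100% = wells lacking enzyme; higher means stronger loss of beta-gal luminescence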
Numbers without * were called inactive; . = not tested or not shown.

SMILES	APJ ag	CXCR6 inh	EBI2 antag	APJ antag	CCR6 antagonist	EBI2 conf	EBI2 agonist	bGal counter
CCOC(=O)C1(C)CCCN(C(=O)c2cccc3ccccc23)C1 (configuration not stated)	.	4	-5	.	.	.	.	.
CCN(CC(=O)Nc1c(F)cccc1F)C(=O)/C=C/c1ccc(C)cc1	-5	5	94*	14	-8	80*	-1	-6
Cc1cccc(N2CCN(C(=O)Cc3ccc(Br)cc3)CC2)c1C	-1	0	47*	-20	32	11	-1	-10
COC(=O)c1ccc(N2CCC(c3cc(-c4ccc(OC)cc4)n[nH]3)CC2)c([N+](=O)[O-])c1	-3	10	50*	5	26	6	0	6
CC(c1nc2ccccc2n1Cc1ccccc1)n1c(-c2cnccn2)nc2ccccc21 (configuration not stated)	.	.	14	.	.	.	.	.
COc1cccc(OCC(O)CN2CCN(c3ccc(Cl)cc3)CC2)c1 (configuration not stated)	-3	-5	13	6	3	.	.	.
Cc1ccc2c(c1)-c1c(cnn1CC(=O)NC(C)CCc1ccco1)CO2 (configuration not stated)	-3	12	9	18	1	.	.	.
NC(=O)c1cccc(-c2coc3c(C(=O)NCc4ccccc4)cccc23)c1	.	-7	8	.	.	.	.	.
COc1ccccc1N1CCN(C(=O)c2ccc3[nH]c(C)c(C)c3c2)CC1	-2	3	76*	-14	10	45	0	-12
CC(=O)N(Cc1ccco1)c1nc(C(=O)Nc2ccc(Cl)cc2)c(C)s1	-1	6	61*	5	25	17	1	7
COc1ccc2nc(C)cc(SCC(=O)NNC(=O)COc3ccc(C)cc3)c2c1	-2	-2	67*	18	-15	17	2	7
O=C(NC1CCCC1)C(c1ccccc1)n1c(CSCCOc2ccccc2)nc2ccccc21 (configuration not stated)	.	.	13	.	.	.	.	.
Cc1cccc(OCC(=O)N2CCC(c3ccccc3)C2)c1 (configuration not stated)	1	1	46*	-3	-9	44	1	3
c1ccc2c(c1)C1=NCCN1c1ccccc1-2	.	5	9	.	.	.	.	.
O=C1C=C(Nc2ccc(Cl)cc2)CC(c2ccccc2)C1 (configuration not stated)	-1	-2	70*	6	16	55*	0	8
Cc1cccc(N2CCN(C(=O)c3ccc4ccccc4c3)CC2C)c1 (configuration not stated)	-2	1	65*	-2	11	42	-1	-15
COc1ccccc1-c1csc(C(O)c2ccc(F)c(F)c2)n1 (configuration not stated)	.	-11	7	.	.	.	.	.
COc1ccc2c(c1)C(=O)C1(CC2)OC1c1cccnc1 (configuration not stated)	.	-6	-2	.	.	.	.	.
COc1ccc(CN2CC[C@@H]3CN(C(C)=O)[C@H](c4ccccc4Br)C[C@@H]32)cc1	.	3	3	.	.	.	.	.
O=C(NCc1ccc2c(c1)OCO2)C1CCN(C(=O)Nc2ccc(Cl)cc2)CC1	-5	-3	46*	7	9	6	-1	-12
CC1=C(C(=O)N(C)C)CC(CC(=O)NCc2cccc3ccccc23)C(=O)N1Cc1ccc(F)cc1 (configuration not stated)	.	3	-3	.	.	.	.	.
C[C@@H]1CN([C@@H](C)CO)C(=O)CCCn2nncc2CO[C@@H]1CN(C)S(=O)(=O)c1cccc(F)c1	.	4	64*	.	.	32	-1	-14
O=C(NCc1cccnc1)c1ccc(-c2ccc(Cl)cc2)o1	-2	3	3	0	5	.	.	.
Cc1cccc(C)c1-n1nnnc1C(c1ccccc1OC(F)(F)F)N1CCN(C/C=C/c2ccccc2)CC1 (configuration not stated)	.	4	37	.	.	.	.	.
COc1cccc(N(CC(=O)NCCSc2ccc(Cl)cc2)S(C)(=O)=O)c1	1	-1	87*	4	1	69*	1	9
